Data published in ChEMBL document CHEMBL3044723, “Phytotoxins from the leaves of Ruta graveolens” (2004).
The source made the active and inactive calls. The calls are words filed in the database; no cut-off is given here.

How the values were obtained:
[1] = test system: Lactuca sativa; assay: Phytotoxicity against Lactuca sativa cv. Burpee's Iceberg (lettuce) assessed as reduction in chlorophyll content compound treated at 100 uM in darkness after 7 days followed by exposure to white light by spectrophotometry; type: functional, organism-based
Procedure, shortened: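 Seedlings were treated in wells with 1% acetone final and kept in foil-wrapped darkness at 26 °C for 7 days. They then received 5 min of white light (80 µmol s⁻¹ m⁻² PAR) and were returned to darkness for 1 h. Ten cotyledon pairs were weighed and extracted in DMSO in the dark. Chlorophyll was read at 645/663 nm and compared with the solvent control.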

[2] = test system: Lactuca sativa; assay: Phytotoxicity against Lactuca sativa cv. Burpee's Iceberg (lettuce) assessed as reduction in chlorophyll content at 100 uM after 7 days by spectrophotometry; type: functional, organism-based
Procedure, shortened: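 Seeds grown in 24-well plates in water with 3% acetone, at 26 °C under continuous light (173 µmol s⁻¹ m⁻²) for 7 days. Cotyledons from three plants per well were weighed and extracted in 2 mL DMSO at 60 °C for 2 h, then diluted with 1 mL more DMSO. A645 and A663 were read and converted to total chlorophyll (20.2A645 + 8.02A663). Values were normalized to cotyledon weight.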

[3] = test system: Lactuca sativa; assay: Phytotoxicity against Lactuca sativa cv. Burpee's Iceberg (lettuce) assessed as unbranched root tips at 10 uM after 7 days by spectrophotometry relative to control; type: functional, organism-based
[4] = test system: Allium cepa; assay: Phytotoxicity against Allium cepa (onion) assessed as accumulation of cells at metaphase in root tips at 33 uM measured on day 7 of compound treatment by microscopy; type: functional, organism-based
Procedure, shortened: (§1)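 Ten surface-sterilized onion seeds were placed on filter paper in 6-cm dishes with 1 mL of water containing compound (final 0.05% acetone). Controls received water or acetone/water. Dishes were kept at 25 °C under a 16 h photoperiod at 173 µmol s⁻¹ m⁻². On day 7, root tips were fixed (HOAc/EtOH 1:3), hydrolyzed in 5 N HCl for 1 h, and Feulgen-stained with Schiff's reagent for 45 min. At least 1000 cells per slide were scored at 40×.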

[5] = test system: Allium cepa; assay: Phytotoxicity against Allium cepa (onion) assessed as accumulation of cells at prophase in root tips at 33 uM measured on day 7 of compound treatment by microscopy; type: functional, organism-based; procedure, shortened: as §1
[6] = test system: Allium cepa; assay: Phytotoxicity against Allium cepa (onion) assessed as inhibition of mitosis in root tips at 100 uM measured on day 7 of compound treatment by microscopy; type: functional, organism-based; procedure, shortened: as §1
[7] = test system: Agrostis stolonifera; assay: Phytotoxicity against Agrostis stolonifera assessed as mortality at 333 uM after 12 days; type: functional, organism-based
Procedure, shortened: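 Seeds (10 mg) per well of 24-well plates in 250 µL water containing 3% acetone as final concentration; solvent-only controls. Plates were sealed and incubated at 26 °C under continuous light at 173 µmol s⁻¹ m⁻². Concentrations tested were 10, 33, 100 and 333 µM. Phytotoxicity was scored visually against untreated controls.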

[8] = test system: Lactuca sativa; assay: Phytotoxicity against Lactuca sativa cv. Burpee's Iceberg (lettuce) assessed as blunt root tips at 10 uM after 7 days by spectrophotometry relative to control; type: functional, organism-based
[9] = test system: Lactuca sativa; assay: Phytotoxicity against Lactuca sativa cv. Burpee's Iceberg (lettuce) assessed as reduction in radical length at 10 uM after 7 days by spectrophotometry relative to control; type: functional; design: scale not given: the % may be the effect or the level left
Procedure, shortened: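 Lettuce seeds were set in multiwell plates with test material supplied from acetone in DDI water (3% acetone final). Controls received acetone and water only. Plates were sealed and kept at 26 °C under continuous light at 173 µmol s⁻¹ m⁻² for 7 days. Root lengths, together with plant weight and chlorophyll content, were compared against untreated controls.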

[10] = test system: Lemna aequinoctialis; assay: Phytotoxicity against Lemna paucicostata assessed as tissue degradation at 250 uM after 4 to 5 days; type: functional, organism-based
[11] = test system: Lemna aequinoctialis; assay: Phytotoxicity against Lemna paucicostata assessed as growth inhibition at 100 uM after 4 to 5 days; type: functional, organism-based
Procedure, shortened: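 Hoagland medium at pH 5.5 was filter-sterilized in 6-well plates, with compound added in acetone or EtOH (1% final). Two three-frond colonies from 4- to 5-day-old stock cultures were placed per well. Total frond area was recorded by image analysis from day 0 to day 7.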

SMILES	Activity [1]	Activity [2]	Activity [3]	Activity [4]	Activity [5]	inhibition [6]	Activity [7]	Activity [8]	Activity [9]	Activity [10]	growth inhibition (GI) [11]
COc1c2occc2cc2ccc(=O)oc12 [METHOXSALEN]	inactive	Active	Active	Active	Active	Active	Active	Active	39%		
Cn1c(-c2ccc3c(c2)OCO3)cc(=O)c2ccccc21	inactive	Active				Active	Active			Active	Active
COc1c2ccoc2cc2oc(=O)ccc12			inactive			Active	Active	inactive	inactive		
